Among the data in ChEMBL document CHEMBL4145462, “Nitrogen-containing ecdysteroid derivatives vs. multi-drug resistance in cancer: Preparation and antitumor activity of oximes, oxime ethers and a lactam” (Eur J Med Chem, 2018) are CI values, retold here.

The first test is described as follows: Synergistic cytotoxicity against mouse L5178 cells expressing human ABCB1 assessed as combination index at ED90 using 7.5:1 test compound to doxorubicin ratio after 48 hrs by MTT-based checkerboard microplate method. The format is functional. An outline of the steps:
(§1)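 Checkerboard microplate combinations of compound with doxorubicin at constant molar ratios. 5 × 10^4 cells/well in McCoy's 5A, 48 h at 37°C, 5% CO2. MTT added to 0.5 mg/mL final for 4 h, SDS/HCl overnight, OD read at 540 and 630 nm. Combination indices derived per ratio for 50%, 75% and 90% growth inhibition by median-effect analysis.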
`CO/N=C1/C=C2C3=CC[C@H]([C@@]4(C)OC(C)(C)O[C@@H]4CCC(C)(C)O)[C@@]3(C)CC[C@@H]2[C@@]2(C)C[C@@H]3OC(C)(C)O[C@@H]3C[C@@H]12`: the CI amounted to 0.15.

Another test can be described thus: Synergistic cytotoxicity against mouse L5178 cells assessed as combination index at ED75 using 37.5:1 test compound to doxorubicin ratio after 48 hrs by MTT-based checkerboard microplate method. The format is functional. An outline of the steps:
as §1
Regarding `CO/N=C1/C=C2C3=CC[C@H]([C@@]4(C)OC(C)(C)O[C@@H]4CCC(C)(C)O)[C@@]3(C)CC[C@@H]2[C@@]2(C)C[C@@H]3OC(C)(C)O[C@@H]3C[C@@H]12`, the CI was found to be 0.47.

The nature of the next test: Synergistic cytotoxicity against mouse L5178 cells expressing human ABCB1 assessed as combination index at ED75 using 3.75:1 test compound to doxorubicin ratio after 48 hrs by MTT-based checkerboard microplate method. The format is functional. An outline of the steps: as §1
Turning to `CO/N=C1/C=C2C3=CC[C@H]([C@@]4(C)OC(C)(C)O[C@@H]4CCC(C)(C)O)[C@@]3(C)CC[C@@H]2[C@@]2(C)C[C@@H]3OC(C)(C)O[C@@H]3C[C@@H]12`, the CI is recorded as 0.17.

The nature of a further test: Synergistic cytotoxicity against mouse L5178 cells expressing human ABCB1 assessed as combination index at ED90 using 3.75:1 test compound to doxorubicin ratio after 48 hrs by MTT-based checkerboard microplate method. Type of test: functional. An outline of the steps: as §1
Take `CO/N=C1/C=C2C3=CC[C@H]([C@@]4(C)OC(C)(C)O[C@@H]4CCC(C)(C)O)[C@@]3(C)CC[C@@H]2[C@@]2(C)C[C@@H]3OC(C)(C)O[C@@H]3C[C@@H]12`: the CI is listed as 0.14.

Another test can be described thus: Synergistic cytotoxicity against mouse L5178 cells assessed as combination index at ED50 using 75:1 test compound to doxorubicin ratio after 48 hrs by MTT-based checkerboard microplate method. Type of test: functional. An outline of the steps: as §1
On to `CO/N=C1/C=C2C3=CC[C@H]([C@@]4(C)OC(C)(C)O[C@@H]4CCC(C)(C)O)[C@@]3(C)CC[C@@H]2[C@@]2(C)C[C@@H]3OC(C)(C)O[C@@H]3C[C@@H]12`, for which the CI was 0.69.

The next test is described as follows: Synergistic cytotoxicity against mouse L5178 cells assessed as combination index at ED75 using 75:1 test compound to doxorubicin ratio after 48 hrs by MTT-based checkerboard microplate method. The format is functional. An outline of the steps: as §1
As for `CO/N=C1/C=C2C3=CC[C@H]([C@@]4(C)OC(C)(C)O[C@@H]4CCC(C)(C)O)[C@@]3(C)CC[C@@H]2[C@@]2(C)C[C@@H]3OC(C)(C)O[C@@H]3C[C@@H]12`, the CI amounted to 0.5.

The next test in a line: Synergistic cytotoxicity against mouse L5178 cells assessed as combination index at ED90 using 75:1 test compound to doxorubicin ratio after 48 hrs by MTT-based checkerboard microplate method. Type of test: functional. An outline of the steps: as §1
`CO/N=C1/C=C2C3=CC[C@H]([C@@]4(C)OC(C)(C)O[C@@H]4CCC(C)(C)O)[C@@]3(C)CC[C@@H]2[C@@]2(C)C[C@@H]3OC(C)(C)O[C@@H]3C[C@@H]12`: the CI turned out to be 0.39.

A short description of a further test: Synergistic cytotoxicity against mouse L5178 cells expressing human ABCB1 assessed as combination index at ED75 using 60:1 test compound to doxorubicin ratio after 48 hrs by MTT-based checkerboard microplate method. The format is functional. An outline of the steps:
as §1
For `CO/N=C1/C=C2C3=CC[C@H]([C@@]4(C)OC(C)(C)O[C@@H]4CCC(C)(C)O)[C@@]3(C)CC[C@@H]2[C@@]2(C)C[C@@H]3OC(C)(C)O[C@@H]3C[C@@H]12`, the CI came to 0.34.

The nature of another test: Synergistic cytotoxicity against mouse L5178 cells expressing human ABCB1 assessed as combination index at ED90 using 60:1 test compound to doxorubicin ratio after 48 hrs by MTT-based checkerboard microplate method. Type of test: functional. An outline of the steps:
as §1
Consider `CO/N=C1/C=C2C3=CC[C@H]([C@@]4(C)OC(C)(C)O[C@@H]4CCC(C)(C)O)[C@@]3(C)CC[C@@H]2[C@@]2(C)C[C@@H]3OC(C)(C)O[C@@H]3C[C@@H]12`, for which the CI was 0.36.

The nature of a further test: Synergistic cytotoxicity against mouse L5178 cells assessed as combination index at ED75 using 300:1 test compound to doxorubicin ratio after 48 hrs by MTT-based checkerboard microplate method. Type of test: functional. An outline of the steps: as §1
As to `CO/N=C1/C=C2C3=CC[C@H]([C@@]4(C)OC(C)(C)O[C@@H]4CCC(C)(C)O)[C@@]3(C)CC[C@@H]2[C@@]2(C)C[C@@H]3OC(C)(C)O[C@@H]3C[C@@H]12`, the CI worked out at 0.83.

Another test in a line: Synergistic cytotoxicity against mouse L5178 cells assessed as combination index at ED90 using 300:1 test compound to doxorubicin ratio after 48 hrs by MTT-based checkerboard microplate method. The format is functional. An outline of the steps:
as §1
Take `CO/N=C1/C=C2C3=CC[C@H]([C@@]4(C)OC(C)(C)O[C@@H]4CCC(C)(C)O)[C@@]3(C)CC[C@@H]2[C@@]2(C)C[C@@H]3OC(C)(C)O[C@@H]3C[C@@H]12`: the CI worked out at 0.87.

The nature of a further test: Synergistic cytotoxicity against mouse L5178 cells assessed as combination index at ED50 using 600:1 test compound to doxorubicin ratio after 48 hrs by MTT-based checkerboard microplate method. Type of test: functional. An outline of the steps: as §1
As to `CO/N=C1/C=C2C3=CC[C@H]([C@@]4(C)OC(C)(C)O[C@@H]4CCC(C)(C)O)[C@@]3(C)CC[C@@H]2[C@@]2(C)C[C@@H]3OC(C)(C)O[C@@H]3C[C@@H]12`, the CI is 1.14.

The nature of a further test: Synergistic cytotoxicity against mouse L5178 cells assessed as combination index at ED75 using 600:1 test compound to doxorubicin ratio after 48 hrs by MTT-based checkerboard microplate method. Type of test: functional. An outline of the steps: as §1
In the case of `CO/N=C1/C=C2C3=CC[C@H]([C@@]4(C)OC(C)(C)O[C@@H]4CCC(C)(C)O)[C@@]3(C)CC[C@@H]2[C@@]2(C)C[C@@H]3OC(C)(C)O[C@@H]3C[C@@H]12`, the CI stood at 1.2.

The nature of a further test: Synergistic cytotoxicity against mouse L5178 cells assessed as combination index at ED90 using 600:1 test compound to doxorubicin ratio after 48 hrs by MTT-based checkerboard microplate method. Type of test: functional. An outline of the steps: as §1
In the case of `CO/N=C1/C=C2C3=CC[C@H]([C@@]4(C)OC(C)(C)O[C@@H]4CCC(C)(C)O)[C@@]3(C)CC[C@@H]2[C@@]2(C)C[C@@H]3OC(C)(C)O[C@@H]3C[C@@H]12`, the CI was determined as 1.3.
